The text below walks through data of PubChem BioAssay AID743214 (The Scripps Research Institute Molecular Screening Center, 2013).

Usually inhibition stands for the drop in the measured response relative to a control, in per cent.

About 10 (0.5%) of roughly 2,100 compounds were called active.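 The calls were made as follows: active = mean triplicate inhibition above the solvent-only control wells' mean plus 3 SD (cut at about 12% in these data); inactive = the rest.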 Not all results are given here.

Chain of Disintegrin and metalloproteinase domain-containing protein 17 (Homo sapiens) (P78536 215-824 limits assumed): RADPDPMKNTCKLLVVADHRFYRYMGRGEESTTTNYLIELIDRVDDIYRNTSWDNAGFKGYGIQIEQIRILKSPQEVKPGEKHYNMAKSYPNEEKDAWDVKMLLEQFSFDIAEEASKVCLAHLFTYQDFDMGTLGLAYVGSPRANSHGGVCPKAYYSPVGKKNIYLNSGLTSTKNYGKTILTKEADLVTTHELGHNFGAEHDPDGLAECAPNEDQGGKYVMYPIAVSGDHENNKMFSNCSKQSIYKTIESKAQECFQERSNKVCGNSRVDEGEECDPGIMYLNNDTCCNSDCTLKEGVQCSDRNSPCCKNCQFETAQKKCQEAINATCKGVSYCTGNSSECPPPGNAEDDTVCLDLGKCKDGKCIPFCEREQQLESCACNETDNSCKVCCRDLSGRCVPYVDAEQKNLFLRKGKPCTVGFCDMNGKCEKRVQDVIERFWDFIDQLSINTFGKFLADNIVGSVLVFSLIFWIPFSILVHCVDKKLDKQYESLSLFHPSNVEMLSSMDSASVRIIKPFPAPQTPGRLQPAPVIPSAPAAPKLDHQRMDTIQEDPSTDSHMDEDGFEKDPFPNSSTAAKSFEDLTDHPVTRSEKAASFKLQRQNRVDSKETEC

In the experiment the target is Disintegrin and metalloproteinase domain-containing protein 17 (Homo sapiens) (UniProt P78536). Nature of the experiment: inhibition of ADAM17 peptide cleavage – biochemical, QFRET, high throughput, counter-screen for ADAM10 exosite inhibitor project (AID 743214).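 Also: 0% = DMSO wells and 100% = marimastat wells.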 The following applies: EDANS fluorescence, at 6.95 µM, stronger effect = higher value. The method in brief:
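Read-out: percent inhibition scaled between DMSO and 1 µM marimastat wells; System: ADAM17 enzyme, quenched-FRET peptide cleavage; Quantity: ADAM17 added as 2X stock of 20 nM; Also added: DM2 peptide substrate; Incubation: 30 min compound–enzyme preincubation, then 3 h reaction, both 25 °C; Technique: fluorescence at ex 359 / em 460 nm.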
Take `Cn1c(CNc2nc(-c3ccccc3)cs2)nnc1SCC(=O)c1ccccc1`: the inhibition is 0.06% (inactive).

As to `COc1ccc(C(CCN(Cc2ccc(OC)c(OC)c2)C(=O)CCl)c2ccccc2)cc1` (stereo unspecified), the inhibition is 1.03% (inactive). For `CCOc1cc(/C=N/NC(=O)c2cc(-c3ccccc3)nc3ccccc23)ccc1O`, the inhibition was 4.94% (inactive). Under `O=C(CSC1=NCCS1)Nc1nc(-c2ccccc2)cs1` stands 0.66% (inactive). As to `COc1ccc(OCCCn2cccc2/C=C2/C(=N)N3OC(C)=CC3=NC2=O)cc1`, the inhibition is 0.03% (inactive).

With `Cc1ccc(/C=N/NC(=O)CSc2nc3ccccc3o2)cc1`, the inhibition is 0.11% (inactive). Next, `COc1cc(/C=C2/SC(=S)N(Cc3ccccc3)C2=O)cc(OC)c1O`: 3.03% (inactive); `CN(C)S(=O)(=O)c1cccc(NC(=O)COC(=O)C2(c3ccccc3F)CCCC2)c1`: 0.96% (inactive). Under `N/C(Cc1ccc([N+](=O)[O-])cc1)=N\OC(=O)COc1ccc2ccccc2c1` stands 1.74% (inactive); under `O=C1NC(Nc2nc3ccccc3s2)(C(F)(F)F)C(=O)N1C1CCCCC1` (stereo unspecified), 0.94% (inactive); under `COc1cc(C2CC(=O)N3CN(Cc4ccccc4)CSC3=C2C#N)ccc1OCc1ccccc1` (stereo unspecified), 2.1% (inactive). Under `O=C(OCc1ccc(-c2ccccc2)cc1)c1cccc(O)c1` stands 4.02% (inactive); under `COC(=O)[C@@]12C[C@@H](CC(=O)NCCCCc3ccccc3)C(=O)N(CCc3ccc(OC)c(OC)c3)C1=CCC(C)(C)C2`, 0.87% (inactive). As for `COc1cc(Cl)c(S(=O)(=O)N2CCN(Cc3ccc4c(c3)OCO4)CC2)cc1Cl`, the inhibition was 1.24% (inactive). Under `CCOc1ccc(Nc2oc(Cc3ccccc3)nc2C#N)cc1` stands 1.58% (inactive); under `CCOc1ccc(Br)cc1S(=O)(=O)Nc1ccc(C(=O)OC(C)C(=O)N(C)c2ccccc2)cc1` (stereo unspecified), 2.71% (inactive); under `C=CCC[C@@H](Cc1ccc(F)cc1)C(=O)O[C@H](CNC(=O)[C@H](CC=C)CC(=O)N(CCO)Cc1ccccc1)c1ccccc1`, 3.84% (inactive). Next, `O=C(Cc1ccc(Cl)c(Cl)c1)Nc1ccc(SC(F)F)cc1`: 2.25% (inactive); `CC(C)(C)c1ccc(S(=O)(=O)NCC2CCN(C(=O)C(=O)c3cc4ccccc4o3)CC2)cc1`: 1.76% (inactive). Next, `COc1ccc(Cl)cc1NC(=O)COC(=O)C(CC(C)C)N1C(=O)C2CC=CCC2C1=O` (stereo unspecified): 0.79% (inactive); `CC(C)(C)c1ccc(C(=O)Nc2cc(Cl)c(Br)cc2C(=O)O)cc1`: 0.16% (inactive); `CCCCCc1c(-c2ccc(OC)c(OC)c2)ncn1CCc1ccccc1OC`: 1.69% (inactive). For `Cc1ccc(NS(=O)(=O)c2ccc(C)c(NC(=O)COc3ccc4ccccc4c3)c2)c(C)c1`, the inhibition is 4.43% (inactive).

In the case of `COc1ccc(NS(=O)(=O)c2ccc(C)c(C(=O)NNC(=O)c3csc(N4CCOCC4)n3)c2)cc1`, the inhibition was 1.55% (inactive). Under `O=C(COC(=O)CCCSc1nc2ccccc2[nH]1)Nc1ccc(Oc2ccccc2)cc1` stands 3.79% (inactive); under `Cc1cccc(CCNS(=O)(=O)c2ccc(S(=O)(=O)NC3CCCC3)cc2)c1`, -0.14% (inactive); under `O=C(CSCc1ccc(Br)cc1)Nc1ccc(S(=O)(=O)N2CCCCCC2)cc1`, 3.71% (inactive). On to `O=Cc1cn(CCOc2ccc(F)cc2)c2ccccc12`, for which the inhibition was -0.11% (inactive).

For the compound `O=C(Nc1cccc(S(=O)(=O)Nc2ccc(Cl)cc2)c1)c1ccc2c(c1)OCCO2`, the inhibition was 2.96% (inactive).

For `COc1cccc(NC(=O)CN2CCN(c3nc(-c4cccc(OC)c4)cs3)CC2)c1`, the inhibition was 2.32% (inactive). Next, `Cc1ccc(NC(=O)c2nc[nH]c2C(=O)N[C@@H](CCCCNC(=O)OC(C)(C)C)C(=O)OC(C)(C)C)cc1`: 3.32% (inactive); `S=c1[nH]cc(-c2ccc(Cl)cc2)n1-c1ccccc1`: 0.72% (inactive).

Consider `CCC1(C)Cc2c(sc3nnn(CC(=O)Nc4ccc(Cl)cc4)c(=O)c23)CO1` (stereo unspecified), for which the inhibition is 1.24% (inactive). Next, `CC(C)(C)N1C(=O)[C@H]2[C@@H](c3ccc(Br)cc3)N3C(=O)N(c4cccc(Cl)c4)C(=O)[C@@]3(C)[C@H]2C1=O`: 0.76% (inactive). Next, `Cc1ccc(S(=O)(=O)N(CC(=O)Nc2cccnc2)c2ccc(Br)cc2)cc1`: 0.35% (inactive). In the case of `O=C(NCCc1ccc(Cl)cc1Cl)c1cc([N+](=O)[O-])c[nH]c1=O`, the inhibition was 0.13% (inactive).

As to `O=S(=O)(c1cccc(S(=O)(=O)N2CCC(n3nnc4ccccc43)CC2)c1)N1CCCCC1`, the inhibition is 0.16% (inactive). Next, `C#CCN(C[C@H]1[C@H](OC(=O)NC2CCCC2)[C@H](OC(=O)NC2CCCC2)C[C@H]2C(=O)N(c3ccccc3)C(=O)[C@@H]12)S(=O)(=O)c1ccc(C)cc1`: 1.32% (inactive). Next, `COc1ccc([C@@H]2[C@@H]3C(=O)N(C(C)(C)C)C(=O)[C@@H]3[C@]3(Cc4ccccc4)C(=O)N(c4cccc(Br)c4)C(=O)N23)cc1`: 2.34% (inactive); `O=C(CC(O)(C(F)(F)F)C(F)(F)F)Nc1ccc(Cl)c(Cl)c1`: 1.21% (inactive); `O=S(=O)(c1ccccc1)N(Cc1cccc(F)c1)c1ccccc1`: 0.96% (inactive). With `C=C(C)COc1ccc(-c2n[nH]c(C)c2-c2ccccc2)c(O)c1`, the inhibition is 3.15% (inactive). Regarding `COc1ccc(C(N)c2csc(NC(=O)Nc3cccc(C(F)(F)F)c3)n2)cc1` (stereo unspecified), the inhibition was 1.65% (inactive). Next, `COC(=O)C1NN=C(C(=O)c2ccc(Br)cc2)C1c1cccc(Br)c1` (stereo unspecified): 1.16% (inactive). Next, `CCC(C(=O)OCC(=O)Nc1ccccc1-c1ccccc1)c1ccccc1` (stereo unspecified): 1.36% (inactive). Under `COc1cccc(C2CC(c3ccccc3)=NN2S(=O)(=O)c2ccccc2)c1OC` (stereo unspecified) stands 1.14% (inactive).

As to `Cc1ccc(S(=O)(=O)N2CCN(C(=O)COC(=O)c3c(C)cc(C)cc3C)CC2)c(C)c1`, the inhibition is 1.25% (inactive). Next, `CC(N=Cc1nc(-c2ccccc2)oc1O)c1ccccc1` (stereo unspecified): 1.57% (inactive). Consider `Cc1cccc(C2c3[nH]c4ccccc4c3CCN2C(=O)c2cc(-c3cccn3C)n[nH]2)n1` (stereo unspecified), for which the inhibition was 2.55% (inactive).

`COc1ccc([C@H]2CC(=O)C=C(c3ccc(OC(F)(F)F)cc3)C2)cc1OC`: the inhibition was 0.8% (inactive). Next, `O=C(CC1SC(=Nc2ccccc2)N(Cc2ccccn2)C1=O)Nc1cccc(Cl)c1` (stereo unspecified): 2.48% (inactive); `COc1cc(/C=N/O)cc(Br)c1OS(=O)(=O)c1ccc(C)cc1`: 0.97% (inactive); `CC(C)C(=O)Nc1cccc(NC(=S)NC(=O)C(c2ccccc2)c2ccccc2)c1`: 3.08% (inactive). Next, `CC(C)(C)OC(=O)N1CCC(NC(=O)c2[nH]cnc2C(=O)N[C@@H](Cc2ccccc2)C(=O)OCc2ccccc2)CC1`: 3.26% (inactive); `CCOc1ccc(N2C(=O)CC(N(CCc3ccc(OC)c(OC)c3)C(=S)Nc3ccccc3)C2=O)cc1` (stereo unspecified): 0.25% (inactive); `CCCC(=O)n1nc(NCc2ccc(OC)cc2)nc1NCc1ccc(OC)cc1`: 2.02% (inactive). Under `O=C(/C=C/c1ccc(F)cc1)NC(=S)NNC(=O)c1cccnc1` stands 0.5% (inactive); under `COc1cccc(NC(=O)C2C(c3ccccc3)C2(Cl)Cl)c1` (stereo unspecified), 1% (inactive); under `CC1(C)C=Cc2c(ccc3c2OC[C@@H](c2ccc(O)cc2O)C3)O1`, 2.8% (inactive). `Cc1ccc(C)c(NC(=S)NNC(=O)c2csc(C)c2)c1`: the inhibition was 2.16% (inactive).

With `COc1ccc(S(=O)(=O)N2CCN(C(C)C(=O)Nc3ccc(C(C)C)cc3)CC2)cc1` (stereo unspecified), the inhibition is 1.3% (inactive).

As to `COc1ccc(C(=O)NNC(=S)NC(=O)c2ccccc2)cc1`, the inhibition is 0.42% (inactive). As for `O=C1[C@H]2[C@@H](c3ccc(F)cc3)N3C(=O)N(c4ccc(C(F)(F)F)cc4)C(=O)[C@@]3(Cc3ccccc3)[C@H]2C(=O)N1C1CCCCC1`, the inhibition was 2.35% (inactive). Next, `COc1cccc(CC2(CO)CCCN(Cc3ccc(OC(F)F)cc3)C2)c1` (stereo unspecified): 0.36% (inactive); `CC(C)Oc1cc(F)ccc1-c1cc(C(=O)Nc2cccc(Cl)c2)[nH]n1`: 2.81% (inactive); `CCOc1cc(NC(=O)c2ccccc2C(=O)O)c(OCC)cc1NC(=O)c1ccccc1F`: 2.06% (inactive). Next, `Cc1csc(NC(=S)Nc2cccc(Cl)c2)n1`: 2.94% (inactive); `O=C(NC(Cc1c[nH]c2ccccc12)C(=O)N/N=C/c1ccc(Br)cc1)c1cccs1` (stereo unspecified): 3.25% (inactive). Under `Cc1cc(C)cc(NS(=O)(=O)c2ccc(Oc3ncc(C(F)(F)F)cc3Cl)cc2)c1` stands 5.19% (inactive); under `Cc1ccc(N(NC(=O)C(C)(C)O)C(=O)c2ccccc2)cc1C`, -0.31% (inactive). In the case of `O=C1[C@H]2[C@@H](c3ccc(C(F)(F)F)cc3)N[C@]3(CCCN(Cc4ccc(Br)cc4)C3=O)[C@H]2C(=O)N1Cc1ccccc1`, the inhibition was 2.47% (inactive).

For `Cc1[nH]c2ccccc2c1C(=O)COC(=O)c1c(-c2ccccc2)noc1C`, the inhibition was 2.46% (inactive).

Take `CC1(Cc2cccc(C#N)c2)C(=O)Nc2ccc(-c3cccc(C(F)(F)F)c3)cc21` (stereo unspecified): the inhibition was 2.64% (inactive). `Cc1ccc(OCc2nnc(SC/C=C/c3ccccc3)n2Cc2ccco2)cc1`: the inhibition was 2.07% (inactive). Take `Cc1ccccc1-n1c(SCC(=O)Nc2cccc3ccccc23)nc(O)cc1=O`: the inhibition is 0.79% (inactive). Regarding `O=C(CNC(=O)c1ccc(Cl)cc1Cl)NCC(=O)Nc1ccccc1N1CCOCC1`, the inhibition is -0.05% (inactive). Next, `Cc1cnc(C(=O)OCc2c(C)cc(C(C)(C)C)cc2C)cn1`: 0.19% (inactive). Under `Cc1cc(C)cc(NC(=O)CSCc2cnn(-c3ccccc3)c2-n2cccc2)c1` stands 1.7% (inactive); under `c1ccc2c(CCN3CCNC[C@H]3Cc3cccc4ccccc34)cccc2c1`, 2.24% (inactive); under `Cc1cc(O)ccc1-c1cc(C(=O)NCc2cc(C(F)(F)F)cc(C(F)(F)F)c2)[nH]n1`, 1.86% (inactive). Under `Cc1cc(C)cc(NC(=S)NCCc2c[nH]c3ccccc23)c1` stands 0.79% (inactive).

Consider `COc1ccc(C2CC(c3ccccc3)=NN2C(=O)COC(=O)COc2ccccc2)cc1` (stereo unspecified), for which the inhibition was 3.56% (inactive).

Turning to `C=CC[C@H](CC(=O)N(CCO)Cc1ccccc1)C(=O)N[C@@H](COC(=O)[C@@H](CC=C)Cc1ccc(F)cc1)Cc1ccccc1`, the inhibition was 3.06% (inactive). With `CCC(C)(C)c1ccc(Oc2ccc(NC(=O)COC(=O)C3=COCCO3)cc2)cc1`, the inhibition is 3.28% (inactive). Under `COc1ccc(Cl)cc1NC(=O)CN(C)C(=O)CCCc1c[nH]c2ccccc12` stands 0.4% (inactive); under `COc1ccccc1CC1(C)C(=O)Nc2ccc(OC(F)(F)F)cc21` (stereo unspecified), 0.53% (inactive); under `CC(C)(C)OC(=O)CNC(=O)c1[nH]cnc1C(=O)N[C@@H](Cc1ccccc1)C(=O)OCc1ccccc1`, 2.08% (inactive). Next, `C=CCC[C@@H](Cc1ccc(F)cc1)C(=O)OC[C@H](Cc1c[nH]c2ccccc12)NC(=O)[C@@H](CC=C)CC(=O)N(CCO)Cc1ccccc1`: 3.11% (inactive). On to `Cc1cc(Nc2ccccc2)n(C(=O)c2ccc(N)cc2)n1`, for which the inhibition was 0.56% (inactive). Consider `O=C(NCc1ccccc1)c1onc(CSc2nc3ccccc3[nH]2)c1C(=O)NCc1ccccc1`, for which the inhibition is 1.52% (inactive). Under `COc1ccc(C(=O)NN2C(=O)C3C(c4ccccc4)C=CC(c4ccccc4)C3C2=O)cc1` (stereo unspecified) stands 2.28% (inactive); under `N#Cc1nc(Cc2cccc3ccccc23)oc1NCc1ccc2c(c1)OCO2`, 2.25% (inactive); under `CC(C)Oc1ccc(CC(=O)NNC(=S)Nc2ccc(Br)cc2)cc1`, 0.68% (inactive). Turning to `Cn1nc(C(F)(F)F)c(C(=O)Nc2cccc(C(F)(F)F)c2)c1SCc1ccc(Cl)cc1`, the inhibition is 2.65% (inactive). Under `O=C(Oc1cccc(N2C(=O)C3C4c5ccccc5C(c5ccccc54)C3C2=O)c1)c1ccco1` (stereo unspecified) stands 1.5% (inactive). Next, `COc1cc(/C=N/n2c(C)n[nH]c2=S)ccc1OCc1ccccc1`: -0.91% (inactive).
